ChEMBL document CHEMBL5252510, “A Novel Potent Oral Series of VEGFR2 Inhibitors Abrogate Tumor Growth by Inhibiting Angiogenesis” (J Med Chem, 2016)

Experiments:
[1] = target: Vascular endothelial growth factor receptor 1 (Homo sapiens, UniProt P17948); test: Inhibition of human recombinant GST-fused VEGFR1 kinase domain transphosphorylation expressed in baculovirus expression system using poly-Glu-Tyr (4:1) as substrate measured after 10 mins in presence of gamma-[33P]-ATP by scintillation counting analysis
Vascular endothelial growth factor receptor 1, sequence (P17948 whole entry, the tested form may be a part): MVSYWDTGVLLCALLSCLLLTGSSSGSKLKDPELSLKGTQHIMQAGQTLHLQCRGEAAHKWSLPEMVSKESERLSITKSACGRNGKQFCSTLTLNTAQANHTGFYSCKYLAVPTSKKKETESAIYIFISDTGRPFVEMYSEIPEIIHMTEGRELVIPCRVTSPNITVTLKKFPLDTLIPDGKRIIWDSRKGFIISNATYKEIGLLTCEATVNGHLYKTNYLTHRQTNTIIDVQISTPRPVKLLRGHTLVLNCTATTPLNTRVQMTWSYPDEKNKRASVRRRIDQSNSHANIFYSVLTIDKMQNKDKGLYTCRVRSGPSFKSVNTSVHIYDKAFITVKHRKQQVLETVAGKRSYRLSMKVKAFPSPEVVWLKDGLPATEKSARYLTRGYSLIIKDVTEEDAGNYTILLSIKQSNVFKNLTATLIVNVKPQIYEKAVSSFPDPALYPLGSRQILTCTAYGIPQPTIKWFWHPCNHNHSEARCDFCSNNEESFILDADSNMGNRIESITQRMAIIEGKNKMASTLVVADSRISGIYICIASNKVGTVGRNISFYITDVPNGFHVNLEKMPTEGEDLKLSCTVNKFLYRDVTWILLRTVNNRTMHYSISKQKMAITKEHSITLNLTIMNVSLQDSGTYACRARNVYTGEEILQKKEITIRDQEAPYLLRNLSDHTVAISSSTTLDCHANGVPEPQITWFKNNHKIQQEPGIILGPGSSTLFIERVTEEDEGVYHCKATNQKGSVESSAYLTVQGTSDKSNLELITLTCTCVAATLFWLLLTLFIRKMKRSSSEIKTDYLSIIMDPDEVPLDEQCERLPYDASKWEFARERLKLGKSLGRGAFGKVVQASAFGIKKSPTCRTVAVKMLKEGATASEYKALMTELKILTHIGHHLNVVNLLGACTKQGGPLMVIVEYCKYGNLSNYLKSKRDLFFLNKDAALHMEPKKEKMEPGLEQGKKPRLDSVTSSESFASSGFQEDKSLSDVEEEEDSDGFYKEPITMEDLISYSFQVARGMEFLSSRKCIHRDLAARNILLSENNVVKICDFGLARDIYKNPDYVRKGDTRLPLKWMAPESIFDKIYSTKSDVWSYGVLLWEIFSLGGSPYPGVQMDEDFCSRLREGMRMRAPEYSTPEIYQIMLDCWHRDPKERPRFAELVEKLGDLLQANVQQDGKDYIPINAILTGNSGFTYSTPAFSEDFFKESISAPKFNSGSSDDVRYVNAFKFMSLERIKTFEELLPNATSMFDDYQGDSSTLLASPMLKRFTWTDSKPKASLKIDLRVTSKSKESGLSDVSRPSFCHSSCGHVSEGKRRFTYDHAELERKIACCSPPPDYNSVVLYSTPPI
How it was run: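 GST-fused kinase domains were expressed in baculovirus and purified on glutathione-Sepharose. 10 min at ambient temperature, stopped with EDTA. Filter binding and scintillation counting. IC50 by linear regression of percent inhibition.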

[2] = Toxicity in C57BL/6jNpa mouse harbouring mouse B16-BL6 cells assessed as effect on animal behavior at 3 mg/kg, po qd administered started on day 7 post implantation measured after 21 days; assay type: organism-based; details: in vivo, 504 h, time 7-21 day
How it was run: (§1)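 Female C57BL/6JNpa mice received 50000 B16/BL6 cells intradermally in both ear pinnae. Randomized on day 7 into groups of 5–6, then dosed 3 mg/kg p.o. daily in PEG200/PEG300 for 14 days. Behavior and well-being were observed. On day 21, blood was analysed for platelet, red and white cell counts and hematocrit.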

[3] = Toxicity in C57BL/6jNpa mouse harbouring mouse B16-BL6 cells assessed as effect on animal well-being at 3 mg/kg, po qd administered started on day 7 post implantation measured after 21 days; assay type: organism-based; details: in vivo, 504 h, time 7-21 day; how it was run: as §1
[4] = Toxicity in C57BL/6jNpa mouse harbouring mouse B16-BL6 cells assessed as drug tolerability at 3 mg/kg, po qd administered started on day 7 post implantation measured after 21 days; assay type: organism-based; details: in vivo, 504 h, time 7-21 day; how it was run: as §1
BaF3 [5] = test: Antiproliferative activity against mouse BaF3 cells expressing Tel-KDR-myc1.3 assessed as cell growth inhibition measured after 72 hrs by Alamar Blue assay; details: BaF3, 72 h
BaF3 [6] = test: Antiproliferative activity against mouse BaF3 cells expressing Bcr-ABL assessed as cell growth inhibition measured after 72 hrs by Alamar Blue assay; details: BaF3, 72 h
BaF3 [7] = test: Antiproliferative activity against mouse BaF3 cells expressing ERBB2 V659E mutant assessed as cell growth inhibition measured after 72 hrs by Alamar Blue assay; details: BaF3, 72 h
BaF3 [8] = test: Antiproliferative activity against mouse BaF3 cells expressing Tel-FGFR3 assessed as cell growth inhibition measured after 72 hrs by Alamar Blue assay; details: BaF3, 72 h
BaF3 [9] = test: Antiproliferative activity against mouse BaF3 cells expressing Tel-IGF-1R assessed as cell growth inhibition measured after 72 hrs by Alamar Blue assay; details: BaF3, 72 h
BaF3 [10] = test: Antiproliferative activity against mouse BaF3 cells expressing KIT D816V mutant assessed as cell growth inhibition measured after 72 hrs by Alamar Blue assay; details: BaF3, 72 h
BaF3 [11] = test: Antiproliferative activity against mouse BaF3 cells expressing PTC3-RET assessed as cell growth inhibition measured after 72 hrs by Alamar Blue assay; details: BaF3, 72 h
BaF3 [12] = test: Antiproliferative activity against mouse BaF3 cells expressing Tel-PDGFRbeta assessed as cell growth inhibition measured after 72 hrs by Alamar Blue assay; details: BaF3, 72 h
BaF3 [13] = test: Antiproliferative activity against mouse BaF3 cells expressing NPM-ALK assessed as cell growth inhibition measured after 72 hrs by Alamar Blue assay; details: BaF3, 72 h
HUVEC = test: Antiproliferative activity against VEGF-stimulated HUVEC cells assessed as cell growth inhibition measured after 24 hrs by BrdUrd incorporation based spectrophotometric analysis; details: Homo sapiens
[14] = Toxicity in VEGF-induced FVB mouse model at 0.3 to 3 mg/kg, po qd treated for 4 to 6 hrs prior to chamber implantation and continuing for 4 days measured after 24 hrs post last dose; assay type: organism-based; details: in vivo, 120 h, dose 0.3-3 mg/kg, time 5 day
How it was run: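 Female FVB mice (18–20 g), groups of 6. Porous chambers with VEGF (2 μg/mL) in 0.5 mL 0.8 % agar with heparin (20 U/mL) implanted subcutaneously in flank. Oral dosing once daily in 100 % PEG200 (5 mL/kg), starting 4-6 h before implantation, for 4 days; chambers removed 24 h after last dose. Animals observed for signs of toxicity.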

B16-BL6 [15] = test: Antitumor activity against mouse B16-BL6 cells implanted in C57BL/6jNpa mouse assessed as metastatic tumor growth inhibition at 3 mg/kg, po qd administered started on day 7 post implantation measured after 21 days relative to control; assay type: functional; details: time 7-21 day, read-out: TGI
How it was run: (§2)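 Female C57BL/6JNpa mice, 50000 B16/BL6 cells intradermally in both ear pinnae; primary tumor area (mm²) imaged days 7, 14, 21; randomized day 7 into groups of 5-6, oral dosing in PEG200 or PEG300 vehicle daily (or every 2 days) for 14 days; day 21 cervical lymph nodes weighed, metastasis lysates assayed for TIE-2 by ELISA; T/C ratios.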

B16-BL6 [16] = test: Antitumor activity against mouse B16-BL6 cells implanted in C57BL/6jNpa mouse assessed as primary tumor growth inhibition at 3 mg/kg, po qd administered started on day 7 post implantation measured after 21 days relative to control; assay type: functional; details: time 7-21 day, read-out: TGI; how it was run: as §2
[17] = Toxicity in C57BL/6jNpa mouse harbouring mouse B16-BL6 cells assessed as effect on body weight at 3 mg/kg, po qd administered started on day 7 post implantation measured after 21 days; assay type: organism-based; details: in vivo, 504 h, time 7-21 day
How it was run: (§3)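 B16/BL6 melanoma cells (50000) injected intradermally into dorsal pinna of both ears of female mice (18–20 g). Randomized on day 7 into groups of 5-6 by primary tumor size, then dosed orally once daily for 14 days in PEG300 or PEG200. Sacrificed day 21; blood analysed directly for platelets, red and white cell counts, hematocrit. Body and spleen weight recorded versus healthy naive mouse.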

[18] = Toxicity in C57BL/6jNpa mouse harbouring mouse B16-BL6 cells assessed as effect on spleen weight at 3 mg/kg, po qd administered started on day 7 post implantation measured after 21 days; assay type: organism-based; details: in vivo, 504 h, time 7-21 day; how it was run: as §3
B16-BL6 [19] = test: Antitumor activity against mouse B16-BL6 cells implanted in C57BL/6jNpa mouse assessed as metastatic tumor growth inhibition by measuring T/C ratio at 3 mg/kg, po qd administered started on day 7 post implantation measured after 21 days; assay type: functional; details: time 7-21 day; how it was run: as §2
[20] = Tmax in Sprague-Dawley rat at 50 mg/kg, po measured upto 24 hrs by HPLC/UV analysis; assay type: ADME, organism-based; details: in vivo
How it was run: (§4)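 Female Sprague Dawley rats, 8 weeks old, catheterized. Oral suspension in 0.5 % carboxymethyl cellulose at 50 mg/kg, n=3. Bioavailability taken against 3 mg/kg iv. Plasma sampled 5 min–24 h. Cmax and AUC(0–∞) dose-normalized.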

[21] = Dose normalized AUC(0 to infinity) in Sprague-Dawley rat at 50 mg/kg, po measured upto 24 hrs by HPLC/UV analysis; assay type: ADME, organism-based; details: in vivo; how it was run: as §4
[22] = Oral bioavailability in Sprague-Dawley rat at 50 mg/kg measured upto 24 hrs by HPLC/UV analysis; assay type: ADME, organism-based; details: in vivo; how it was run: as §4
[23] = Toxicity in C57BL/6jNpa mouse harbouring mouse B16-BL6 cells assessed as effect on white blood cell count at 3 mg/kg, po qd administered started on day 7 post implantation measured after 21 days; assay type: organism-based; details: in vivo, 504 h, time 7-21 day; how it was run: as §3
[24] = Toxicity in C57BL/6jNpa mouse harbouring mouse B16-BL6 cells assessed as effect on blood platelet count at 3 mg/kg, po qd administered started on day 7 post implantation measured after 21 days; assay type: organism-based; details: in vivo, 504 h, time 7-21 day; how it was run: as §1

| IC50 [1] | IC50 (BaF3 [5]) | IC50 (BaF3 [6]) | IC50 (BaF3 [7]) | IC50 (BaF3 [8]) | IC50 (BaF3 [9]) | IC50 (BaF3 [10]) | IC50 (BaF3 [11]) | IC50 (BaF3 [12]) | IC50 (BaF3 [13]) | SMILES | Activity [2] | Activity [3] | Activity [4] | IC50 (HUVEC) | Activity [14] | inhibition in vivo at 3 mg/kg (B16-BL6 [15]) | inhibition in vivo at 3 mg/kg (B16-BL6 [16]) | Activity [17] | Activity [18] | T/C (B16-BL6 [19]) | also measured |
| --- | --- | --- | --- | --- | --- | --- | --- | --- | --- | --- | --- | --- | --- | --- | --- | --- | --- | --- | --- | --- | --- |
| 223 nM | 9 nM | > 10000 nM | > 10000 nM | 8260 nM | 8900 nM | 8510 nM | 226 nM | 16 nM | > 10000 nM | Nc1nccc(Oc2ccc3c(C(=O)Nc4ccc(F)c(C(F)(F)F)c4)cccc3c2)n1 | Non-Toxic | Non-Toxic | Non-Toxic | 0.077 nM | Non-Toxic | 71% | 54% | Non-Toxic | Non-Toxic | 0.13 | Tmax [20]: 5 h; AUC/dose [21]: 1.37 µmol·h/L; bioavailability [22]: 9%; Activity [23]: Non-Toxic; Activity [24]: Non-Toxic |
| 81 nM | 2 nM | 9500 nM | > 10000 nM | 2280 nM | > 10000 nM | 8000 nM | 9 nM | 4 nM | > 10000 nM | Nc1cc(Oc2ccc3c(C(=O)Nc4cccc(C(F)(F)F)c4)cccc3c2)ncn1 | Non-Toxic | Non-Toxic | Non-Toxic | 1.7 nM | Non-Toxic | 71% | 54% | Non-Toxic | Non-Toxic | 0.04 | Tmax [20]: 4 h; AUC/dose [21]: 0.67 µmol·h/L; bioavailability [22]: 5%; Activity [23]: Non-Toxic; Activity [24]: Non-Toxic |

Further lines, the compound ahead of its results:

| SMILES | IC50 [1] | IC50 (BaF3 [5]) | IC50 (BaF3 [6]) | IC50 (BaF3 [7]) | IC50 (BaF3 [8]) | IC50 (BaF3 [9]) | IC50 (BaF3 [10]) | IC50 (BaF3 [11]) | IC50 (BaF3 [12]) | IC50 (BaF3 [13]) | Activity [2] | Activity [3] | Activity [4] | IC50 (HUVEC) | Activity [14] | inhibition in vivo at 3 mg/kg (B16-BL6 [15]) | inhibition in vivo at 3 mg/kg (B16-BL6 [16]) | Activity [17] | Activity [18] | T/C (B16-BL6 [19]) | also measured |
| --- | --- | --- | --- | --- | --- | --- | --- | --- | --- | --- | --- | --- | --- | --- | --- | --- | --- | --- | --- | --- | --- |
| Nc1nccc(Oc2ccc3c(C(=O)Nc4cccc(C(F)(F)F)c4)cccc3c2)n1 | 820 nM | 4 nM | 4750 nM | > 10000 nM | 8270 nM | > 10000 nM | > 10000 nM | 152 nM | 9 nM | > 10000 nM | Non-Toxic | Non-Toxic | Non-Toxic | 0.12 nM | Non-Toxic | 71% | 54% | Non-Toxic | Non-Toxic | 0.29 |  |
| O=C(Nc1cccc(C(F)(F)F)c1)c1cccc2cc(Oc3cc(CO)ncn3)ccc12 [BFH-772] | 1700 nM | 2 nM | 7500 nM | > 10000 nM | 6540 nM | 7200 nM | > 10000 nM | 104 nM | 27 nM | > 10000 nM | Non-Toxic | Non-Toxic | Non-Toxic | < 0.01 nM | Non-Toxic | 71% | 54% | Non-Toxic | Non-Toxic | 0.17 |  |
| Nc1cc(Oc2ccc3c(C(=O)Nc4ccc(F)c(C(F)(F)F)c4)cccc3c2)ncn1 | 333 nM | 5 nM | > 10000 nM | > 10000 nM | 2660 nM | > 10000 nM | 7800 nM | 40 nM | 10 nM | > 10000 nM | Non-Toxic | Non-Toxic | Non-Toxic | 0.003 nM | Non-Toxic | 71% | 54% | Non-Toxic | Non-Toxic | 0.04 | Tmax [20]: 8 h; AUC/dose [21]: 4.19 µmol·h/L; bioavailability [22]: 9%; Activity [23]: Non-Toxic; Activity [24]: Non-Toxic |
